# Most compounds without a hit are left out; they make up all but 1.1% or so of the library.
# thrombin 1536: blocks human thrombin protease activity | alpha-thrombin, Boc-VPR-AMC fluorogenic substrate cleavage | inhibition, % at 5 µM | 220,000 tested, 0.26% active | AID 1046;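 active = inhibition at or above 40%; inactive = inhibition below 40%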;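 also: 0% = enzyme with no compound and 100% = wells without enzyme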
#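 Material: Human alpha-thrombin protein | Buffer or medium: pH 7.5 Tris-saline with Tween 20 | Reagent: Boc-VPR-AMC substrate, 15 µM final | Schedule: Reaction at ambient temperature | Detection: AMC fluorescence at 355 nm excitation and 460 nm emission | Evaluation: Percent inhibition scaled between no-compound controls and no-enzyme blanks | Controls: no-compound enzyme wells and no-enzyme blanks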
# FXIIa inh 1536: inhibitors of human coagulation factor XIIa. purified FXIIa, Boc-QGR-AMC fluorogenic substrate, 2 h. inhibition, % at 5 µM. 220,000 tested, 0.3% active; in the data active = inhibition above about 40%;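 also: 0% = enzyme with no compound and 100% = blank without enzyme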
# hK5 inh: inhibitors of human kallikrein 5; inhibition, % at 5 µM; recombinant hK5, fluorogenic AMC substrate cleavage; 210,000 tested, 0.59% active;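 active = inhibition of 40% or more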;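 also: 0% = enzyme controls without compound and 100% = no-enzyme blanks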
# Furin inh: blocks human furin protease activity; AID 463115; inhibition, % at 20 µM or 30 µM; 220,000 tested, 0.061% active; purified furin, fluorogenic substrate cleavage; P09958; in the data active = inhibition above about 25%
# FXIa inh 1536: blocks human coagulation factor XIa protease activity | P03951 | purified FXIa, Boc-Glu-Ala-Arg-AMC fluorogenic substrate | inhibition, % at 5 µM | 220,000 tested, 0.14% active | AID 798;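 active = inhibition of at least 40%; inactive = inhibition below 40%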;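 also: fluorescence of freed AMC excited at 355 nm; 0% = enzyme without compound and 100% = no enzyme blank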
# Target sequence (P03951 19-387 limits assumed): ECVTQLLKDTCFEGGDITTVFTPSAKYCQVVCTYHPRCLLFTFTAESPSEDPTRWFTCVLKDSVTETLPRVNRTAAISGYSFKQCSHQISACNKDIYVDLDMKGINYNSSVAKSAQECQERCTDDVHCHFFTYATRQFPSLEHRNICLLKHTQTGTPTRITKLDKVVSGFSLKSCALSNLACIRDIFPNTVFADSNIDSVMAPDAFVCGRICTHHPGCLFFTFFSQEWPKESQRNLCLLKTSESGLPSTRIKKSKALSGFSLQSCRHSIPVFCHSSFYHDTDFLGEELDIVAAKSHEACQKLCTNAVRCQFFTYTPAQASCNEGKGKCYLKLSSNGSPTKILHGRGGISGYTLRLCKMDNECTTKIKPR
# Target sequence (P03951 388-625 limits assumed): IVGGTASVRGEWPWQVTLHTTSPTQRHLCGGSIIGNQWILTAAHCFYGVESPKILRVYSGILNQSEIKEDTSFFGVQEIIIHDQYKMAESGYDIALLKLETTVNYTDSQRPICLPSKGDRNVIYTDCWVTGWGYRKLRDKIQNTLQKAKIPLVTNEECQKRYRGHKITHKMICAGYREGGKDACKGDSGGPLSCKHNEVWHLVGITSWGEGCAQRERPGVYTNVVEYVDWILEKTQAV
# * = called active by the depositor; . = not tested or not shown.
SMILES,thrombin 1536,FXIIa inh 1536,hK5 inh,Furin inh,FXIa inh 1536
CC(C)(C)c1[nH]c2ccccc2c1/C=N/O,-2,8,32,-15,0
Cc1cc(C)c2nc(Cl)c(Cl)nc2c1,-7,4,-9,-2,2
COc1ccc(CN(C(=O)c2ccc3c(c2)OCCO3)C(C(=O)NC2CCCCC2)c2ccc3ncccc3c2)cc1 (stereo not drawn),4,0,150*,-12,-6
CCOC(=O)c1sc(NC(=O)/C=C/c2cnn(C)c2C)c(C(=O)OCC)c1C,47*,6,9,-16,0
CN(C(=O)CSc1cc(C(=O)c2nccn2C)c2ccccc2n1)c1ccccc1,3,10,3,-7,1
CCN(c1ccccc1)S(=O)(=O)c1ccc(Cl)c(NC(=O)CN(C)C2CCN(C)CC2)c1,-6,5,0,-12,-2
COC(=O)c1cccc(N2CCCC2=O)c1,16,25,45*,-6,32
CS(=O)(=O)n1nc(-c2cccnc2)nc1NCc1ccccc1,4,13,-1,-6,7
O=C(O)c1ccc(S(=O)(=O)c2ccc3c(c2)C(=O)N(NC(=O)c2cccnc2)C3=O)cc1,-10,0,-3,-9,-9
O=C(c1cccs1)n1nc(-c2ccc(Cl)cc2)nc1NCc1ccco1,7,17,-2,-17,3
CC(C)Cc1cc(C(=O)NCCN2CCOCC2)no1,23,0,44*,-29,5
CS(=O)(=O)N(Cc1ccccc1)c1ccc(C(=O)NC2CCCCC2O)cc1 (stereo not drawn),18,106*,14,-18,-5
Cc1nn(C)cc1CN1CCC(CO)(CCOc2ccccc2)CC1,68*,27,.,-6,23
O=C(Nc1ccc(N2CCOCC2)cc1)c1cnsn1,13,6,51*,-15,2
O=C(NC1CCCC1)C1CC1c1ccccc1 (stereo not drawn),4,12,-17,25*,1
Cc1cc(N2CC(C)OC(C)C2)n2cc(-c3ccccc3)nc2n1 (stereo not drawn),-13,4,-4,-10,-2
Cc1nnc(SCC(=O)NNC(=O)c2ccc(Br)cc2)n1C,9,10,-4,-29,0
CN(C)c1ccc(N=Nc2ccccc2C(=O)OCC(=O)NCC2CCCCC2)cc1,11,21,48*,21,7
CCN(CC)C(=O)CSc1nnc(CSc2ncccn2)n1C,-1,7,-4,-23,-2
CCN(CC)CCCC(C)NC(=O)c1ccc(C(F)(F)F)cc1 (stereo not drawn),3,8,2,10,-1
Cc1ccc(-c2[nH]nc3c2C(c2ccoc2)C(C#N)=C(N)O3)cc1C (stereo not drawn),-2,-3,62*,-2,-5
Cc1cccc(COc2ccc(/C=N/NC(=O)c3nnn(-c4nonc4N)c3COc3ccc(F)cc3)cc2)c1,-7,1,-5,-30,0
Cc1ccc(/C=C/C(=O)Nc2cccc(S(=O)(=O)N3CCOCC3)c2)o1,40,7,72*,4,-5
CC(=O)c1cccc(NC(=O)C2CCCN(S(=O)(=O)c3cccc4cccnc34)C2)c1 (stereo not drawn),-1,13,-5,-28,5
C=C(C)c1cccc(C(C)(C)NC(=O)Nc2ccc(OC)cc2)c1,-9,7,1,-17,1
SMILES,thrombin 1536,FXIIa inh 1536,hK5 inh,Furin inh,FXIa inh 1536
COc1cccc(-c2nnc(SCC(=O)Nc3ccc4c(c3)OCCO4)n2Cc2ccco2)c1,42*,17,47*,0,9
CCN1CCN(C(=O)Nc2ccccc2OC)CC1,31,11,83*,-16,4
CCOCCn1c(-c2ccc(OC)cc2)nc2ccccc21,19,54*,42*,-4,18
Cc1ccc(NNC(=O)Nc2ccc(Cl)cc2)nn1,4,6,2,-25,4
Cc1oc(C)c(C(=O)O)c1C(=O)O,-4,2,-9,-19,-7
CN(C)c1ccc(C(=O)Nc2ccc(S(=O)(=O)NC3=NCCCCC3)cc2)cc1,.,.,.,4,.
COC(=O)c1c(C)oc(C)c(C(=O)OC)c1=O,17,21,74*,-18,11
C/C(=N\NC(=O)CCCOc1ccc(Cl)cc1C)c1ccc(C)o1,-4,12,-12,-21,8
CC1(C)CC(=O)C2=C(C1)N(c1ccc(F)cc1)C(=O)CC2c1cccnc1 (stereo not drawn),-9,-7,28,-17,-16

# Screening results: PubChem BioAssay, several laboratories
